Here are results for 37 sequences from the array DNA melting data of Ke et al. (doi:10.1101/2024.01.08.574731).

The nature of series [1]: folding enthalpy; higher = less favourable; fluorescence melt of hairpins on a sequencing array, two-state fit. The note with it: sodium 0.088 M. An outline of the steps:
(§1)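 To match UV melts, fitted temperatures were raised by 9.35 °C. These fits were bootstrapped two-state models that gave melting temperature and folding enthalpy, combined by inverse variance over four replicates. The input was normalised Cy3 fluorescence of library hairpins with annealed Cy3 and quencher oligos on a sequenced MiSeq flow cell, imaged in 50 mM Na-HEPES pH 8.0, 25 mM NaCl in 2.5 °C steps up to 60 °C.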

Series [2] can be described thus: melting temperature; fluorescence melt of hairpins on a sequencing array, two-state fit, raised by 9.35 °C to match UV melts. To be noted: sodium 0.088 M. In short, it runs like this:
as §1

For the sequence GTTCGTGGAAACGTGAAC ((((..(....)..)))), the folding enthalpy in series [1] is -15.3 kcal/mol. For the same sequence, the Tm in series [2] turned out to be 34.8 °C.
With GCTCTAGAAATAGAGC ((((((....)))))), the folding enthalpy in series [1] was -34.1 kcal/mol. Moreover, the Tm in series [2] turned out to be 50.9 °C.
For GGCTACGGAAACGCAGCC ((((.((....)).)))), the folding enthalpy in series [1] is -53 kcal/mol. In addition, the Tm in series [2] is 52.6 °C.
For the sequence GCGAGAAGTCGC ((((....)))), the folding enthalpy in series [1] is -18.3 kcal/mol. Further, the Tm in series [2] was 50.2 °C.
On to GCGATCGGTCGC ((((....)))), for which the folding enthalpy in series [1] was -31.6 kcal/mol. Besides, the Tm in series [2] was determined as 48.5 °C.
The corresponding values for GTAAATGGAAACATTTAC (((((((....))))))) are -31.5 kcal/mol and 51.3 °C.
Consider GGTTATGGAAACATAATC (.(((((....))))).), for which, in series [1], the folding enthalpy was -31.2 kcal/mol. Moreover, the Tm in series [2] stood at 36 °C.
Take GTCACATCGAAAGATGAC (((..(((....)))))): in series [1], the folding enthalpy was -12.8 kcal/mol. For the same sequence, the Tm in series [2] amounted to 30.2 °C.
The corresponding values for GAACTCCGAAAGGATTTC (((.(((....))).))) are -23.5 kcal/mol and 35.2 °C.
GTGACCGAAAGGTCCCAC ((((((....)))..))): in series [1], the folding enthalpy is -8.57 kcal/mol. The Tm in series [2] turned out to be 35.9 °C.
Turning to GCGTTGCGAAAGCGCCGC (((..((....))..))), the folding enthalpy in series [1] was -14.8 kcal/mol. In series [2], the Tm was found to be 58.4 °C.
The corresponding values for GATCTGACACAGATC ((((((...)))))) are -35.7 kcal/mol and 48.1 °C.
With GTATGAGGAAACTCACAC ((.((((....)))).)), the folding enthalpy in series [1] is -14.5 kcal/mol. In addition, the Tm in series [2] amounted to 29.4 °C.
As to AGCCTGAAAAGGCT (((((....))))), in series [1], the folding enthalpy is -18.2 kcal/mol. For the same sequence, in series [2], the Tm was 66.1 °C.
Regarding GATCTGTAAACAGATC ((((((....)))))), the folding enthalpy in series [1] is -39.5 kcal/mol. In addition, in series [2], the Tm turned out to be 50.3 °C.
As for GGATCCGAAAGGAGCTCC ((((((....)))..))), in series [1], the folding enthalpy was -13.4 kcal/mol. For the same sequence, the Tm in series [2] turned out to be 44.2 °C.
GCGCAAGCGAAAGCTCGC (((..(((....)))))): in series [1], the folding enthalpy is -12.8 kcal/mol. Besides, the Tm in series [2] stood at 45.7 °C.
Consider GATCCACACTGGATC ((((((...)))))), for which, in series [1], the folding enthalpy was -33.2 kcal/mol. The Tm in series [2] came out at 50.7 °C.
Regarding GTAGGGGGAAACCTCTGC (.((.((....)).)).), the folding enthalpy in series [1] is -16.8 kcal/mol. In series [2], the Tm was determined as 31.9 °C.
As for GTCCAAGGAAACTCGGAC ((((.((....)).)))), the folding enthalpy in series [1] was -30.6 kcal/mol. Besides, the Tm in series [2] was 38.8 °C.
The corresponding values for GCTCCTGGAAACAGGGGC ((.((((....)))).)) are -39.6 kcal/mol and 57.4 °C.
With GCGAGCGGAAACGCCCAC (.(.(((....))).).), in series [1], the folding enthalpy was -8.67 kcal/mol. In addition, in series [2], the Tm was determined as 34.2 °C.
The corresponding values for GCAGGGGGAAACTCCTGC (((((.(....).))))) are -43.4 kcal/mol and 57.6 °C.
Regarding GCCTTGCGAAAGCAGGC (((.(((....)))))), in series [1], the folding enthalpy is -24 kcal/mol. In series [2], the Tm amounted to 66.7 °C.
On to GAATCTGAAAAGATTC ((((((....)))))), for which the folding enthalpy in series [1] was -36.8 kcal/mol. The Tm in series [2] is 49.8 °C.
In the case of GATGGCCGAAAGGCATC (((.(((....)))))), the folding enthalpy in series [1] is -14.6 kcal/mol. In series [2], the Tm worked out at 49.9 °C.
In the case of GTTACTCGAAAGAGAAC (((.(((....)))))), the folding enthalpy in series [1] is -13.7 kcal/mol. For the same sequence, in series [2], the Tm stood at 31.5 °C.
Take GTCGACCGAAAGGTTGAC (((.(((....))).))): the folding enthalpy in series [1] was -34.8 kcal/mol. The Tm in series [2] amounted to 62.2 °C.
Take GCCCCAGGAAACTGAGGC (((.(((....))).))): the folding enthalpy in series [1] is -33.5 kcal/mol. For the same sequence, the Tm in series [2] turned out to be 47.5 °C.
For GCAAGTGGAAACACTTAC (.(((((....))))).), the folding enthalpy in series [1] is -18.7 kcal/mol. In addition, the Tm in series [2] amounted to 34.6 °C.
Regarding GCGGCCCTCCGC ((((....)))), the folding enthalpy in series [1] was -26.5 kcal/mol. For the same sequence, in series [2], the Tm amounted to 59.6 °C.
As to GGACTTCCGAAAGGATCC (((..(((....)))))), in series [1], the folding enthalpy was -12.7 kcal/mol. Besides, the Tm in series [2] was 29.1 °C.
The corresponding values for GATCTTTAAAAAGATC ((((((....)))))) are -34.8 kcal/mol and 40.5 °C.
In the case of CGCGGGCGGAAACGCGCG (((..(((....)))))), the folding enthalpy in series [1] was -14.9 kcal/mol. The Tm in series [2] was found to be 65.4 °C.
The corresponding values for GGTAGACGAAAGTCACC (((.(((....)))))) are -23.6 kcal/mol and 50.8 °C.
For GGACGCGAAAGCGGATCC ((((((....)))..))), the folding enthalpy in series [1] is -12.3 kcal/mol. For the same sequence, in series [2], the Tm stood at 47.5 °C.
GTGGTCCGAAAGGAGCAC (((.(((....))).))): the folding enthalpy in series [1] is -34.6 kcal/mol. In series [2], the Tm is 67.6 °C.
